Values after ≈ are worked out from the molar mass of the structure shown. Active and inactive are the calls of the source. No cut-off for these calls is given here.
Columns and labels:
Plasmodium falciparum [1] = test: Antiplasmodial activity against chloroquine-sensitive Plasmodium falciparum D10 infected in human RBCs after 72 hrs by parasite lactate dehydrogenase assay; format: functional, organism-based; conditions: D10, 72 h
Procedure, shortened: (§1)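 Asynchronous cultures (parasitemia 1−1.5%, 1% final hematocrit) in human type A-positive RBCs, RPMI 1640 with 1% AlbuMax, hypoxanthine, Hepes and glutamine. Exposed to serial dilutions (DMSO <1% final) for 72 h at 37 °C under 1% O₂/5% CO₂/94% N₂. Growth read as pLDH activity at OD₆₅₀ (modified Makler method).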

Plasmodium falciparum [2] = test: Resistant index, ratio of IC50 for chloroquine-resistant Plasmodium falciparum W2 to IC50 for chloroquine-sensitive Plasmodium falciparum D10; format: functional
[3] = Chemical stability in DMSO/D2O mixture solution at 25 degC by NMR analysis; format: physicochemical
Plasmodium falciparum [4] = test: Antiplasmodial activity against chloroquine-resistant Plasmodium falciparum W2 infected in human RBCs after 72 hrs by parasite lactate dehydrogenase assay; format: functional, organism-based; conditions: W2, 72 h; procedure, shortened: as §1
[5] = Chemical stability of the compound at pH 2 at 37 degC after 1 hr by NMR analysis; format: physicochemical; conditions: buffer, pH 2, 1 h
[6] = Chemical stability of the compound at pH 7.4 at 37 degC by NMR analysis; format: physicochemical; conditions: buffer
[7] = Cytotoxicity against mouse NIH/3T3 cells assessed as cell viability after 24 hrs by neutral red uptake assay; format: cell-based, NIH3T3; conditions: read-out: TC50
Procedure, shortened: (§2)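 NIH3T3 cells grown in DMEM and HepG2 in EMEM, both with 10% FCS, glutamine/penicillin/streptomycin and non-essential amino acids, 37 °C, 5% CO₂. Cells trypsinized at confluence and resuspended. Viability by neutral red uptake after 24 h exposure. Student's t test, p < 0.05.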

[8] = Cytotoxicity against human HepG2 cells assessed as cell viability after 24 hrs by neutral red uptake assay; format: cell-based; conditions: read-out: TC50; procedure, shortened: as §2
Plasmodium berghei [9] = test: Antiplasmodium activity against chloroquine-sensitive Plasmodium berghei ANKA infected in BALB/c mouse assessed as decrease in parasitemia at 50 mg/kg, ip administered until day 4 measured 24 hrs post last dose by Giemsa staining; format: functional, organism-based; parameters: dose 50 mg/kg
Procedure, shortened: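 Peters 4-day test, P. berghei ANKA, female 5-week-old BALB/c mice infected ip with 2 × 10⁷ parasitized erythrocytes. Single group of six mice given 50 mg/kg ip daily, starting 4 h post-infection through day 4. Parasitemia counted on Giemsa tail-blood smears 24 h after final treatment.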

[10] = target: T1, Chloroquine resistance transporter (Plasmodium falciparum, UniProt Q9N623); test: Inhibition of chloroquine-resistant Plasmodium falciparum Dd2 CRT expressed in Xenopus laevis oocytes assessed as reduction in [3H]-chloroquine uptake after 1.5 to 2 hrs
T1 sequence (Q9N623 whole entry): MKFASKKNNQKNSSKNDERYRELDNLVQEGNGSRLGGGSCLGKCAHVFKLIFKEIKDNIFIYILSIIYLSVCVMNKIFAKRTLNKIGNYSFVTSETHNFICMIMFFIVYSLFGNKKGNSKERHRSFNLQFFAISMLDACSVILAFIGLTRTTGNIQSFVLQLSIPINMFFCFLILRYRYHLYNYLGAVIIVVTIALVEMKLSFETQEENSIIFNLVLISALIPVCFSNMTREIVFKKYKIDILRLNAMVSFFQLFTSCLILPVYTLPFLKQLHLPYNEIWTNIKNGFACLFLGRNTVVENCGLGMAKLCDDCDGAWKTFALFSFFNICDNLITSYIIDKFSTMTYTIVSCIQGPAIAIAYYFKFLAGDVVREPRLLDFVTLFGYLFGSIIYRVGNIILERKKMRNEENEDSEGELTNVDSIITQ

[11] = Chemical stability of the compound at pH 7.4 at 37 degC measured for 24 hrs by NMR analysis; format: physicochemical; conditions: buffer, pH 7.4, 24 h
[12] = Chemical stability of the compound at pH 2 at 37 degC measured for 24 hrs by NMR analysis; format: physicochemical; conditions: buffer, pH 2, 24 h
Oryctolagus cuniculus = species on record: Oryctolagus cuniculus; test: Inhibition of rabbit kidney Na+/K+ ATPase hydrolytic activity assessed as inorganic phosphate production at 10 uM by malachite green staining-based colorimetric assay
Procedure, shortened: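 Na⁺,K⁺-ATPase membrane fragments prepared from rabbit kidney outer medulla and used at about 1 μg/mL protein. Buffer: 25 mM MOPS pH 7.0, 100 mM NaCl, 20 mM KCl, 3 mM MgCl₂. Test agent at 10 μM, with ouabain as reference. Pi release measured by malachite green colorimetry.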

CYP3A4 = test: Metabolic stability in human liver microsomes assessed as compound ramining after 1 hr in presence of human recombinant CYP3A4; format: ADME, Microsome; conditions: in the assay text read “assessed” for “in human liver microsomes assessed”, read-out: Stability
Procedure, shortened: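 Substrate at 1 μM final (0.25% organic solvent) incubated 1 h at 37 °C with recombinant hCYP3A4 (20 pmol/mL), with or without NADPH regenerating system. Stopped with acetonitrile. Result is % remaining from MS peak area with NADPH relative to without. CV typically within 10%.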

[13] = Aqueous solubility of the compound in water at pH 3 after 24 hrs; format: physicochemical
Procedure, shortened: (§3)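 Prepared from 10 mM DMSO stock as 250 μM in 50 mM acetic acid (pH 3) or 50 mM ammonium acetate (pH 7.4), 2.5% DMSO final, in filter plates. Filtrate diluted 1:2 and run on UPLC/UV/TOF-MS at 254 nm. Solubility from sample UV area versus a 250 μM standard in acetonitrile/buffer.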

Plasmodium berghei [14] = test: Antiplasmodium activity against chloroquine-sensitive Plasmodium berghei ANKA infected in BALB/c mouse assessed as decrease in parasitemia administered as po until day 4 measured 24 hrs post last dose by Giemsa staining; format: functional
Procedure, shortened: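 P. berghei ANKA in female 5-week-old BALB/c mice (19 g), infected ip with 2 × 10⁷ parasitized erythrocytes. Fresh aqueous stocks (100 mg/mL) diluted 1.5-fold to give 6−7 doses from 4.4 to 50 mg/kg, given once daily by oral gavage starting 4 h post-infection through day 4. Parasitemia read from Giemsa tail-blood smears 24 h after last dose. ED50 from four-parameter logistic fit.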

[15] = target: T2, Chloroquine resistance transporter (Plasmodium falciparum) (UniProt Q9N623); test: Inhibition of chloroquine-resistant Plasmodium falciparum Dd2 CRT expressed in Xenopus laevis oocytes assessed as reduction in [3H]-chloroquine uptake at 100 uM after 1.5 to 2 hrs; format: cell-based; conditions: Oocyte
T2 sequence (whole entry): T1 sequence (Q9N623 whole entry)
Procedure, shortened: (§4)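 Oocytes injected with Dd2 or D10 PfCRT cRNA (20 ng per oocyte). Compound at 100 μM extracellular. [³H]CQ (0.3 μM) uptake measured 3−5 days post-injection over 1.5−2 h at 27.5 °C, in pH 6.0 medium containing 15 μM unlabeled CQ. 10 oocytes per treatment, five experiments. Compared by ANOVA with Tukey's test.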

[16] = Aqueous solubility of the compound in water at pH 7.4 after 24 hrs; format: physicochemical; procedure, shortened: as §3
[17] = target: T2, Chloroquine resistance transporter (Plasmodium falciparum); test: Inhibition of chloroquine-sensitive Plasmodium falciparum D10 CRT expressed in Xenopus laevis oocytes assessed as [3H]-chloroquine uptake at 100 uM after 1.5 to 2 hrs; format: cell-based; conditions: Oocyte; procedure, shortened: as §4
[18] = Intrinsic clearance in rat liver microsomes at 1 uM; format: ADME, Microsome; conditions: read-out: CLH
Procedure, shortened: (§5)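 Substrate at 1 μM with 0.2 mg/mL mouse or rat liver microsomal protein in 100 mM phosphate, pH 7.4. Reaction started with NADPH regenerating system (1 mM NADPH, 10 mM G6P, 0.4 U/mL G6PDH) and stopped with acetonitrile at intervals over 0−45 min, in duplicate. HPLC-MS depletion fitted monoexponentially; Clint = k × V/P.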

[19] = Intrinsic clearance in mouse liver microsomes at 1 uM; format: ADME, Microsome; conditions: read-out: CLH; procedure, shortened: as §5
[20] = target: Potassium voltage-gated channel subfamily H member 2 (Rattus norvegicus); test: Inhibition of rat ERG after 2 to 3 days by patch clamp assay
[21] = Chemical stability of the compound at pH 7.4; format: physicochemical; conditions: buffer

CCCN1COc2cc(Nc3ccnc4cc(Cl)ccc34)ccc2C1
IC50 (Plasmodium falciparum [1]): 21 nM | Ratio IC50 (Plasmodium falciparum [2]): 2 | Stability [3]: Stable | IC50 (Plasmodium falciparum [4]): 40 nM | Stability [5]: Unstable | Stability [6]: Stable

CCN(CC)Cc1ccc(Nc2ccnc3cc(Cl)ccc23)cc1O [ISOQUINE]
IC50 (Plasmodium falciparum [1]): 27 nM | Ratio IC50 (Plasmodium falciparum [2]): 1.1 | IC50 (Plasmodium falciparum [4]): 31 nM

CCCn1cnc2cc(Nc3ccnc4cc(Cl)ccc34)ccc2c1=O
IC50 (Plasmodium falciparum [1]): > 1000 nM | IC50 (Plasmodium falciparum [4]): > 1000 nM

Clc1ccc2c(Nc3ccc4c(c3)OCN(Cc3ccccc3)C4)ccnc2c1
IC50 (Plasmodium falciparum [1]): 38 nM | CC50 at 24 h [7]: 40 µM | Ratio IC50 (Plasmodium falciparum [2]): 0.8 | Stability [3]: Stable | IC50 (Plasmodium falciparum [4]): 31 nM | Stability [5]: Unstable | Stability [6]: Stable | CC50 at 24 h [8]: 15 µM

CCN1COc2cc(Nc3ccnc4cc(Cl)ccc34)ccc2C1
IC50 (Plasmodium falciparum [1]): 23 nM | CC50 at 24 h [7]: 29 µM | Activity (Plasmodium berghei [9]): Active | Ratio IC50 (Plasmodium falciparum [2]): 3.1 | Stability [3]: Stable | IC50 (Plasmodium falciparum [4]): 72 nM | Stability [5]: Unstable | Stability [6]: Stable | CC50 at 24 h [8]: 6 µM

CCn1cnc2cc(Nc3ccnc4cc(Cl)ccc34)ccc2c1=O
IC50 (Plasmodium falciparum [1]): > 1000 nM | IC50 (Plasmodium falciparum [4]): > 1000 nM

CC(C)(C)NC(=O)[C@@H]1C[C@@H]2CCCC[C@@H]2CN1C[C@@H](O)[C@H](Cc1ccccc1)NC(=O)[C@H](CC(N)=O)NC(=O)c1ccc2ccccc2n1
IC50 [10]: 13 µM

CCN(CC)Cc1cc(Nc2ccnc3cc(Cl)ccc23)ccc1O.Cl
IC50 (Plasmodium falciparum [1]): 25 nM | Ratio IC50 (Plasmodium falciparum [2]): 0.7 | IC50 (Plasmodium falciparum [4]): 19 nM

CCN1CNc2cc(Nc3ccnc4cc(Cl)ccc34)ccc2C1
IC50 (Plasmodium falciparum [1]): 11 nM | Stability [11]: Stable | Ratio IC50 (Plasmodium falciparum [2]): 5.4 | IC50 (Plasmodium falciparum [4]): 60 nM | Stability [12]: Stable

O=C1c2ccc(Nc3ccnc4cc(Cl)ccc34)cc2NCN1Cc1ccccc1
IC50 (Plasmodium falciparum [1]): > 1000 nM | IC50 (Plasmodium falciparum [4]): > 1000 nM

O=c1c2ccc(Nc3ccnc4cc(Cl)ccc34)cc2ncn1Cc1ccc(CN2CCCC2)cc1
IC50 (Plasmodium falciparum [1]): 31 nM | Ratio IC50 (Plasmodium falciparum [2]): 2.7 | IC50 (Plasmodium falciparum [4]): 83 nM

C[C@@H]1O[C@@H](O[C@H]2C[C@@H](O)[C@]3(CO)[C@H]4[C@H](O)C[C@]5(C)[C@@H](C6=CC(=O)OC6)CC[C@]5(O)[C@@H]4CC[C@]3(O)C2)[C@H](O)[C@H](O)[C@H]1O
inhibition (Oryctolagus cuniculus): Active

Clc1ccc2c(Nc3ccc4c(c3)NCN(Cc3ccccc3)C4)ccnc2c1
IC50 (Plasmodium falciparum [1]): 53 nM | CC50 at 24 h [7]: 40 µM | Stability [11]: Stable | IC50 [10]: 228 µM | remaining at 1 h (CYP3A4): 18% | solubility at 24 h [13]: 122 µM (≈ 48.9 µg/mL) | IC50 (Plasmodium falciparum [4]): 67 nM | inhibition (Oryctolagus cuniculus): 35% | Stability [12]: Stable | ED50 (Plasmodium berghei [14]): 15.7 mg/kg | inhibition [15]: Active | solubility ([16]; buffer, pH 7.4, 24 h, BLD = below limit of detection): BLD | inhibition [17]: inactive | CC50 at 24 h [8]: 25 µM

CCN(CC)CCCC(C)Nc1ccnc2cc(Cl)ccc12 (configuration not stated) [CHLOROQUINE]
CC50 at 24 h [7]: > 80 µM | CC50 at 24 h [8]: 31 µM

O=c1c2ccc(Nc3ccnc4cc(Cl)ccc34)cc2ncn1Cc1ccccc1
IC50 (Plasmodium falciparum [1]): > 1000 nM | IC50 (Plasmodium falciparum [4]): > 1000 nM

CCCN1CNc2cc(Nc3ccnc4cc(Cl)ccc34)ccc2C1
IC50 (Plasmodium falciparum [1]): 21 nM | CC50 at 24 h [7]: 17 µM | microsomal CLint at 1 µM [18]: 121 µL/min/mg | Stability [11]: Stable | Ratio IC50 (Plasmodium falciparum [2]): 2.5 | remaining at 1 h (CYP3A4): 43% | solubility at 24 h [13]: 231 µM (≈ 81.5 µg/mL) | microsomal CLint at 1 µM [19]: 219 µL/min/mg | IC50 [20]: 22 nM | inhibition (INH) ([20]; rat): Dose-dependent effect | IC50 (Plasmodium falciparum [4]): 53 nM | Stability [21]: 100% | inhibition (Oryctolagus cuniculus): 35% | Stability [12]: Stable | ED50 (Plasmodium berghei [14]): 8.74 mg/kg | inhibition [15]: Active | solubility at 24 h ([16]; water, pH 7.4): 53 µM (≈ 18.7 µg/mL) | inhibition [17]: inactive | CC50 at 24 h [8]: 5.7 µM

Source: ChEMBL document CHEMBL2176916, “Mimicking the intramolecular hydrogen bond: synthesis, biological evaluation, and molecular modeling of benzoxazines and quinazolines as potential antimalarial agents” (J Med Chem, 2012)
